# Measured values as given in ChEMBL document CHEMBL3393023, “Benzimidazole-containing HCV NS5A inhibitors: effect of 4-substituted pyrrolidines in balancing genotype 1a and 1b potency” (Bioorg Med Chem Lett, 2015).
# What was measured:
# [1] = Protein binding in human plasma; type: ADME, cell-free; details: read-out: PPB (converted)
# [2] = Half life in rat at 3 mg/kg, po; type: ADME, organism-based; design: dose 3 mg/kg, route oral; details: in vivo
# Summary of the method: (§1)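 Rats were dosed orally at 3 mg/kg as a solution in 30% aqueous PEG-400.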
# [3] = Metabolic stability in rat hepatocytes assessed as compound remaining at 5 uM after 60 mins; type: ADME, cell-based, Hepatocyte; details: read-out: Stability
# [4] = molecular target: T1, Voltage-gated inwardly rectifying potassium channel KCNH2 (Homo sapiens, UniProt Q12809); test: Inhibition of human ERG channel by planar technique
# T1 sequence (Q12809 whole entry): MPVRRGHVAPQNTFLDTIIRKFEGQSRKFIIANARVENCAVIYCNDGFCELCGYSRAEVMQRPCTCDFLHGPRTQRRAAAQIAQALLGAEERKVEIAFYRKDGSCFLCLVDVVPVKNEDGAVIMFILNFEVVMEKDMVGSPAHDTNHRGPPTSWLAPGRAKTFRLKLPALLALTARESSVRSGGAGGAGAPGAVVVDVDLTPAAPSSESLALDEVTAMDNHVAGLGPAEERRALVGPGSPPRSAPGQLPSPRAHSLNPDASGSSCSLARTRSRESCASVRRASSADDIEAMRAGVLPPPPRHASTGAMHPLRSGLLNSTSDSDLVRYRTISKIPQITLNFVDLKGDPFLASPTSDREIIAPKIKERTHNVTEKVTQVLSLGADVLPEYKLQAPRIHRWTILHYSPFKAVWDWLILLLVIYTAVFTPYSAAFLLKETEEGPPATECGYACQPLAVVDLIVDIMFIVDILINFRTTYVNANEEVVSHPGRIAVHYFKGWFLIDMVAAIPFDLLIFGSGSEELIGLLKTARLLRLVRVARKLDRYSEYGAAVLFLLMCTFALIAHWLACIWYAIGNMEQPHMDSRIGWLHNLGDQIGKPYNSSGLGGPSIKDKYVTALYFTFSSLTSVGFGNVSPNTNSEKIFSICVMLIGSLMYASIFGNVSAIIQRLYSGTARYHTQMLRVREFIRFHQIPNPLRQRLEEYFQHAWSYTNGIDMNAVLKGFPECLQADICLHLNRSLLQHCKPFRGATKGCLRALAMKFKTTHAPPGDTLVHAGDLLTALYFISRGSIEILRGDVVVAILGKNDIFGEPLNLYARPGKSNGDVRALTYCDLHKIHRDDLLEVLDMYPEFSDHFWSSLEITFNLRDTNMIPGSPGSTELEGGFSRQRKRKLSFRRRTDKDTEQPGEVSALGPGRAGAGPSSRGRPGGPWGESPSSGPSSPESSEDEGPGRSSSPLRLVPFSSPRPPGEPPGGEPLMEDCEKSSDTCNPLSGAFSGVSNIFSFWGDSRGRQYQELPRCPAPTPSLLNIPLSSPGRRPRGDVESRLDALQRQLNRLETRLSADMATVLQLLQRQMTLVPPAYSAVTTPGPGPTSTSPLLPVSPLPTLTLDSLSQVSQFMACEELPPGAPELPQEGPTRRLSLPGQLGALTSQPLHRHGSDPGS
# [5] = molecular target: Cytochrome P450 2C19 (Homo sapiens, UniProt P33261); test: Inhibition of CYP2C19 (unknown origin); type: ADME
# Chain of Cytochrome P450 2C19 (P33261 whole entry): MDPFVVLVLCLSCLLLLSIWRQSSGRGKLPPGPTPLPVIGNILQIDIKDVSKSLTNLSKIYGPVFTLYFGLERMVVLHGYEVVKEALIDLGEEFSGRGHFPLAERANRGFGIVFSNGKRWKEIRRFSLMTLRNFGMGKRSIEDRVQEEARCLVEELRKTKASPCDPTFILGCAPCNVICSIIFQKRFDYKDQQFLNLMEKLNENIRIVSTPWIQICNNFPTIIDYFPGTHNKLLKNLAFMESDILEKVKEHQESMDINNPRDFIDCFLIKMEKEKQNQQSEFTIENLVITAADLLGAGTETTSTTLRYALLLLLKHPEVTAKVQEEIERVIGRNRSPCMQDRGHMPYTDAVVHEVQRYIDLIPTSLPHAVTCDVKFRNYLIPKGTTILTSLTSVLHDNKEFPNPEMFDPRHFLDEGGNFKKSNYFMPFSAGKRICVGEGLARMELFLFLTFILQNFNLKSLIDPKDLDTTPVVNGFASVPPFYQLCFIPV
# [6] = molecular target: Cytochrome P450 2C9 (Homo sapiens, UniProt P11712); test: Inhibition of CYP2C9 (unknown origin); type: ADME
# Chain of Cytochrome P450 2C9 (P11712 whole entry): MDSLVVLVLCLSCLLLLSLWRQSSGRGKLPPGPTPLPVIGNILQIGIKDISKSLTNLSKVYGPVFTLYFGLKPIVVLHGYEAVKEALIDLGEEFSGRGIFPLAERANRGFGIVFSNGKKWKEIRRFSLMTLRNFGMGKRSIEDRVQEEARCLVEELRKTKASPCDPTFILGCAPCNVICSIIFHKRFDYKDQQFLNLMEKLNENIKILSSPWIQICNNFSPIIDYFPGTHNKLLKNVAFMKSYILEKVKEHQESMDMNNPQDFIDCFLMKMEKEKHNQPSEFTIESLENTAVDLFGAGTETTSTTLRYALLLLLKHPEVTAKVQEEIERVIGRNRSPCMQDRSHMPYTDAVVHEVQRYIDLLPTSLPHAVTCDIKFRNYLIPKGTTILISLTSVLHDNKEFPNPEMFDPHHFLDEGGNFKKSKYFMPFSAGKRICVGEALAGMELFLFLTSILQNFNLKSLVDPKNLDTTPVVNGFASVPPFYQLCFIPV
# [7] = Clearance in iv dosed rat; type: ADME, organism-based; details: in vivo
# [8] = molecular target: T1, Voltage-gated inwardly rectifying potassium channel KCNH2; test: Inhibition of human ERG channel by QPatch technique
# [9] = Cmax in rat at 3 mg/kg, po; type: ADME, organism-based; design: dose 3 mg/kg, route oral; details: in vivo; summary of the method: as §1
# [10] = test system: Hepatitis C virus; test: Antiviral activity against Hepatitis C virus genotype 1a infected in W11.8 cells assessed as decrease in NS5A expression in replicon cell after 4 days by luminescence based ELISA; type: functional, Hepacivirus hominis; details: subtype 1a, W11.8, 96 h
# [11] = Permeability from apical to basolateral layer in human Caco2 cells; type: ADME, cell-based; details: Caco-2, read-out: permeability
# [12] = Volume of distribution at steady state in iv dosed rat; type: ADME, organism-based; details: in vivo, read-out: Vdss
# [13] = test system: MDR1 (human); test: Efflux ratio of permeability in MDCK cells over-expressing human Mdr1; type: ADME, cell-based, Canis lupus familiaris; details: dog
# [14] = test system: Hepatitis C virus; test: Selectivity index, ratio of EC50 for HCV genotype 1b expressing NS5A Y93H mutant to EC50 for HCV genotype 1b expressing wild type NS5A; type: functional, Hepacivirus hominis
# Summary of the method: (§2)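 Recombinant HCV replicon cell lines carrying the single NS5A substitution were tested, with the matching wild-type replicon as reference. The value is the fold shift of activity against the mutant relative to wild-type activity.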
# [15] = molecular target: Cytochrome P450 3A4 (Homo sapiens, UniProt P08684); test: Inhibition of CYP3A4 (unknown origin); type: ADME
# Chain of Cytochrome P450 3A4 (P08684 whole entry): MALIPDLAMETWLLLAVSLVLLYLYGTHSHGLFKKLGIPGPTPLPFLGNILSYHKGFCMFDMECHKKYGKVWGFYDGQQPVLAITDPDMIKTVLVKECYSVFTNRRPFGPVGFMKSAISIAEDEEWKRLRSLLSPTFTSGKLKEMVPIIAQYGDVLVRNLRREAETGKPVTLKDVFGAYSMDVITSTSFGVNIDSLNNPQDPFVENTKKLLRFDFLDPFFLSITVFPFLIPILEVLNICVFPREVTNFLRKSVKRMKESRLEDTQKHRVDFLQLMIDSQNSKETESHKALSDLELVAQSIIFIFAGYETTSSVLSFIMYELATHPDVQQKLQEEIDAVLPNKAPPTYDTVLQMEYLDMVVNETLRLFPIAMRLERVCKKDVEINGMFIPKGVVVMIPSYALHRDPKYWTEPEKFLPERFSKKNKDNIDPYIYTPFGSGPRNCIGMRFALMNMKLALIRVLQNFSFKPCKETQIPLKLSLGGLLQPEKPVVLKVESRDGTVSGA
# [16] = test system: Hepatitis C virus; test: Selectivity index, ratio of EC50 for HCV genotype 1a expressing NS5A M28T mutant to EC50 for HCV genotype 1a expressing wild type NS5A; type: functional, Hepacivirus hominis, subtype 1a; summary of the method: as §2
# [17] = Protein binding in rat plasma; type: ADME, cell-free; details: read-out: PPB (converted)
# [18] = Oral bioavailability in rat at 3 mg/kg; type: ADME, organism-based; details: in vivo; summary of the method: as §1
# [19] = molecular target: Cytochrome P450 2D6 (Homo sapiens, UniProt P10635); test: Inhibition of CYP2D6 (unknown origin); type: ADME
# Chain of Cytochrome P450 2D6 (P10635 whole entry): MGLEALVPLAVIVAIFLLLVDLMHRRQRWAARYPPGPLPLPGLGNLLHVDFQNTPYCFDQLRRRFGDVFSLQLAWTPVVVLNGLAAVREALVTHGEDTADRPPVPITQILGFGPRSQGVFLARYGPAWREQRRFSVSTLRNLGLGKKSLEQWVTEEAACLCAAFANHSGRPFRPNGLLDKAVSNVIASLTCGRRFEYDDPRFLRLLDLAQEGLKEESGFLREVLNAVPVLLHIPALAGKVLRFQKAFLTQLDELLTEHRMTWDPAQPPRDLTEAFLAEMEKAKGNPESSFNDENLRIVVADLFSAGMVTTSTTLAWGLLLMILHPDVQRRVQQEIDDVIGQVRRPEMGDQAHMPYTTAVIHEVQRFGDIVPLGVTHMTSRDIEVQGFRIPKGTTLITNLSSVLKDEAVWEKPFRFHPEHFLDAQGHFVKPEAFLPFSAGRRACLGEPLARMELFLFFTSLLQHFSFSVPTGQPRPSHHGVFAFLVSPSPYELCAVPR
# [20] = AUC (0 to 8 hrs) in rat at 3 mg/kg, po; type: ADME, organism-based; design: time < 8 hr, dose 3 mg/kg, route oral; details: plasma; summary of the method: as §1
# [21] = test system: Hepatitis C virus; test: Selectivity index, ratio of EC50 for HCV genotype 1a expressing NS5A Y93H mutant to EC50 for HCV genotype 1a expressing wild type NS5A; type: functional, Hepacivirus hominis, subtype 1a; summary of the method: as §2
# [22] = Cytotoxicity against human Huh7ET cells by [3H]-thymidine incorporation assay; type: cell-based; details: Huh7ET cells (Huh-7)
# Summary of the method: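 Huh-7 ET cells were exposed to 12 test-compound concentrations, each in duplicate. Viability was read by [3H]-thymidine incorporation and CC50 was derived from the curve. A run was accepted only when the positive-control CC50 fell within 40% of its mean value.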
# [23] = test system: Hepatitis C virus; test: Antiviral activity against Hepatitis C virus genotype 1b infected in human Huh-5.2 cells assessed as decrease in HCV replicon RNA replication after 4 days by luciferase assay; type: functional, cell-based, Hepacivirus hominis; details: Huh-5-2, 96 h
# [24] = Half life in iv dosed rat; type: ADME, organism-based; details: in vivo
# [25] = test system: Hepatitis C virus; test: Selectivity index, ratio of EC50 for HCV genotype 1a expressing NS5A Q30R mutant to EC50 for HCV genotype 1a expressing wild type NS5A; type: functional, Hepacivirus hominis, subtype 1a; summary of the method: as §2
# [26] = Metabolic stability in human hepatocytes assessed as compound remaining at 5 uM after 60 mins; type: ADME, cell-based, Hepatocyte; details: read-out: Stability
# [27] = molecular target: T2, Cytochrome P450 1A2 (Homo sapiens, UniProt P05177); test: Inhibition of CYP1A2 (unknown origin); type: ADME
# T2 sequence (P05177 whole entry): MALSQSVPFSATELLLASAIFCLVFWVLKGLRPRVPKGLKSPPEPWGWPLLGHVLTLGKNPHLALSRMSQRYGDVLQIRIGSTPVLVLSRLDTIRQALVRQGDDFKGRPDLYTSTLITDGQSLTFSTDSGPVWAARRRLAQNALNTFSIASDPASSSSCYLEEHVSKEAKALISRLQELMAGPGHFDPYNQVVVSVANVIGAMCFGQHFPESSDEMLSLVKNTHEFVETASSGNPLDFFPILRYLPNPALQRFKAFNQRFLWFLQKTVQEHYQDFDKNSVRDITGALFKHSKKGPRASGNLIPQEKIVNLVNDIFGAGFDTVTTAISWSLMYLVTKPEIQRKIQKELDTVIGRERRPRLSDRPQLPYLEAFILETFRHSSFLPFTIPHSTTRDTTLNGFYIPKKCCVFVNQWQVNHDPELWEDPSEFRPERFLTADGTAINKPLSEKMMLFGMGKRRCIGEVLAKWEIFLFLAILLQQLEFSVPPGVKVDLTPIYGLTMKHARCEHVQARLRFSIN
compound,measurement,setting,value
COC(=O)N[C@H](C(=O)N1C[C@@H](C)C[C@H]1c1nc(-c2ccc(-c3ccc(-c4ccc5[nH]c([C@@H]6C[C@H](C)CN6C(=O)[C@@H](NC(=O)OC)C(C)C)nc5c4)cc3)cc2)c[nH]1)C(C)C,fraction unbound,[1],0.014
same,half-life,[2],3.5 h
same,"remaining at 1 h, 5 µM",[3],> 90%
same,IC50,[4],> 30 µM
same,IC50,[5],> 30 µM
same,IC50,[6],> 30 µM
same,clearance,[7],9 mL/min/kg
same,IC50,[8],> 30 µM
same,Cmax,[9],0.03 ng/mL
same,EC50,[10],4 pM
same,Papp A→B,[11],4.1 ×10⁻⁶ cm/s
same,Vd,[12],1.4 L/kg
same,efflux ratio,[13],1.8
same,Selectivity ratio,[14],100
same,IC50,[15],> 30 µM
same,Selectivity ratio,[16],55
same,fraction unbound,[17],0.083
same,bioavailability,[18],26%
same,IC50,[19],> 30 µM
same,AUC(0-t) at 8 h,[20],2080 ng·h/mL
same,Selectivity ratio,[21],8000
same,CC50,[22],> 20 µM
same,EC50,[23],5 pM
same,half-life,[24],2 h
same,Selectivity ratio,[25],42
same,"remaining at 1 h, 5 µM",[26],> 90%
same,IC50,[27],> 30 µM
